Target: T1, Interleukin-2 (Mus musculus, UniProt P04351)
T1 sequence (P04351 whole entry): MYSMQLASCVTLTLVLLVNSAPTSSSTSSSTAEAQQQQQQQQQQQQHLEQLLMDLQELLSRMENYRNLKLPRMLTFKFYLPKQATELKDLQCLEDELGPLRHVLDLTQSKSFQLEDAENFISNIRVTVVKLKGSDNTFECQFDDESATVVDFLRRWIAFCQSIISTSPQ
Assay: The compound was evaluated in vitro for the immunosuppressive activity in interleukin-2 by interleukin-2 reporter gene assay (IL2-RGA)
Outline: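 Cellular immunosuppression read in the mouse mixed lymphocyte reaction or the interleukin-2 reporter gene assay. The IC50 in nM is the mean of three independent experiments.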

Structure (SMILES) | IC50 [nM]
C/C=C/C[C@@H](C)[C@@H](O)[C@@H]1C(=O)N[C@H](CCCO)C(=O)N(C)CC(=O)N(C)[C@H](CC(C)C)C(=O)N[C@H](C(C)C)C(=O)N(C)[C@H](CC(C)C)C(=O)N[C@H](C)C(=O)N[C@@H](C)C(=O)N(C)[C@H](CC(C)C)C(=O)N(C)[C@H](CC(C)C)C(=O)N(C)[C@H](C(C)C)C(=O)N1C [33-(1-Hydroxy-2-methyl-hex-4-enyl)-30-(3-hydroxy-propyl)-6,9,18,24-tetraisobutyl-3,21-diisopropyl-1,4,7,10,12,15,19,25,28-nonamethyl-1,4,7,10,13,16,19,22,25,28,31undecaaza-cyclotritriacontan-2,5,8,11,14,17,20,23,26,29,32-undecaone] | 70
C/C=C/C[C@@H](C)[C@@H](O)[C@H]1C(=O)N[C@@H](CCC)C(=O)N(C)CC(=O)N(C)[C@@H](CC(C)C)C(=O)N[C@@H](C(C)C)C(=O)N(C)[C@@H](CC(C)C)C(=O)N[C@@H](C)C(=O)N[C@H](C)C(=O)N(C)[C@@H](CC(C)C)C(=O)N(C)[C@@H](CC(C)C)C(=O)N(C)[C@@H](C(C)C)C(=O)N1C [GECLOSPORIN] | 13

From BindingDB's records for doi:10.1021/jm00017a020 (Sandoz Pharma, 1995)
